The values below come from PubChem BioAssay.

Molecules are shown by their SMILES. Calls of active or inactive are those of the source.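 How the source made its calls, unless noted: active means visually confirmed hit in the image check and inhibition above 20%; inconclusive means visually confirmed hit but inhibition not above 20%; inactive means no visual hit in the image check.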

Assay [1] in a line: inhibitors of TNFa-induced NFkB p65 translocation, primary screen, imaging, HUVEC, MLSMR starter and 10KST1 sets (AID 438;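 active means inhibition above 20% together with a positive visual image hit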;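 further: compound added about 3h40 before a 20 min TNFalpha stimulation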;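 on inhibition: signal is the nuclear over cytoplasmic p65 intensity ratio per well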). The note with it: HUVEC TNFa-induced p65 nuclear translocation; cell count: measured here: nuclei count (cytotoxicity indicator), at 2.08 µM; inhibition: at 2 µM, stronger effect = higher value, 0% TNFa-plus-vehicle, 100% no-TNFa wells.
A short description of assay [2]: reduction of polyQ htt aggregates in cells – imaging, exon1htt(103Q)mCFP cells, high-content imaging, primary screen (AID 483;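 active means visual image review flags a hit and inhibition of aggregation exceeds 20%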;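 further: compound exposure lasted 3 days before fixation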;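 on nuclei count: percent of the per-plate median nuclei count of sample wells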). The note with it: exon1htt(103Q)mCFP cell line, aggregate imaging, at 2 µM; inhibition of aggregation: stronger effect = higher value; nuclei count: measured here: cell count, toxicity.
Assay [3] is described as follows: endothelial E-selectin expression blockers – imaging, HUVEC, immunofluorescence, MLSMR starter and 10KST1 sets, primary screen (AID 487).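 On inhibition: signal is fraction of cell area covered by stained E-selectin grains.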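 On nuclei count: 100% = median nuclei count of all wells on the same plate.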 The conditions noted are these: HUVEC TNFalpha-induced E-selectin immunofluorescence imaging, at 2 µM; inhibition: stronger effect = higher value; nuclei count: measured here: cell number, toxicity.
Assay [4] addresses Voltage-gated potassium channel subunit beta-2 (Rattus norvegicus) (UniProt P62483). Nature of the assay: inhibitors of rat Kvbeta2 reductase activity – biochemical, NADPH fluorescence, primary screen (AID 622;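 active means fluorescence slope higher than the sample average by over 3 SD, cut at about -0.22 in these data, passing the limit was not always enough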;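 further: slope of raw intensity against log time taken from 70 to 1610 s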). The conditions noted are these: recombinant KvBeta, 4-cyanobenzaldehyde reduction, at 10 µM, stronger effect = higher value.
For assay [5] the target is unchanged. Nature of the assay: enhancers of rat Kvbeta2 NADPH turnover – biochemical, NADPH fluorescence, primary screen (AID 623;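 active means NADPH fluorescence slope more negative than the mean of all samples by about 3 SD, 99.7% confidence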;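 further: fluorescence intensity change per second fitted from 20 to 320 s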). The note with it: Recombinant KvBeta, NADPH fluorescence decrease slope, 10 min; at 10 µM; stronger effect = lower value.
Assay [6] concerns the target Muscarinic acetylcholine receptor M4 (Homo sapiens) (UniProt P08173). The assay is described as follows: M4-linked GIRK flux change, two-sided – cell-based, HEK293 M4/GIRK, thallium flux, BTC-AM, M4 allosteric agonist project, primary screen (AID 625;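 active means fluorescence slope after compound addition differing from the mean of all tested samples at 99.7% confidence, mostly higher but some lower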;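 further: thallium influx through GIRK channels coupled to M4 in HEK293 cells with BTC-AM dye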). The note with it: at 10 µM, actives lie on both sides. The method in brief: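 assay system = HEK293 cells with M4 receptor and GIRK channels | medium = pH 7.3 thallium assay buffer | doses = 10 µM final, single point | timing = cells overnight at 37 °C, BTC-AM loading 1 h, reads 2 min total | signal = BTC-AM fluorescence, 1 Hz kinetic reads | read-out = post-addition slope, 15–24 s, of baseline-normalized fluorescence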

A short description of assay [7]: blockers of RIG-like receptor reporter activation – cell-based, Sendai virus stimulus, luciferase, 10K MLSCN set, TLR/RLR signaling modifier project, primary screen (AID 602276;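 active means inhibition at or above 50% at 10 µM; inactive means inhibition below 50%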;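 further: firefly luciferase from ISG56 promoter only with Renilla not read in this screen; 0% = Sendai virus plus DMSO and 100% = medium plus DMSO without virus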). The note with it: HEK293 RL24 IRF3 luciferase reporter, at 10 µM, stronger effect = higher value. For orientation: Reporter assays use an easily measured gene product as a stand-in for the process of interest.

Assay [8] in a line: TLR3 IRF3 reporter activation blockers – cell-based, poly I:C stimulus, luciferase, 10K MLSCN set, primary screen (AID 602277;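 active means inhibition of the reporter signal at or above 50%; inactive means inhibition below 50%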). The conditions noted are these: HEK293-TLR3 RL24 IRF3 luciferase reporter, at 10 µM, stronger effect = higher value.

Chain of Muscarinic acetylcholine receptor M4 (Homo sapiens) (P08173 whole entry, looked up): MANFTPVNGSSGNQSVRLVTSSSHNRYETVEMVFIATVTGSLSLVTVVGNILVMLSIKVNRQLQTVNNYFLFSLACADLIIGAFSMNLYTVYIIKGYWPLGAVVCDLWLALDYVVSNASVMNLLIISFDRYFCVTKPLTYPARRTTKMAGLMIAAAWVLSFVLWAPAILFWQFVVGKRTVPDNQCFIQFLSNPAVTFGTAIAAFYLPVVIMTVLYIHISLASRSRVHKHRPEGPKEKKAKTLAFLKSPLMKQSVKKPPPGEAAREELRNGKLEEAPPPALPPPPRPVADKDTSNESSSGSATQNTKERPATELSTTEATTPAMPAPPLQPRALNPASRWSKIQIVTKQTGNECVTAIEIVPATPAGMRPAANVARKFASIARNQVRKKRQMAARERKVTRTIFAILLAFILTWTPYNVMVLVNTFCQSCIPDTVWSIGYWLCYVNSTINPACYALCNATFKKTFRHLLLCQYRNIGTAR
Chain of Voltage-gated potassium channel subunit beta-2 (Rattus norvegicus) (P62483 whole entry, looked up): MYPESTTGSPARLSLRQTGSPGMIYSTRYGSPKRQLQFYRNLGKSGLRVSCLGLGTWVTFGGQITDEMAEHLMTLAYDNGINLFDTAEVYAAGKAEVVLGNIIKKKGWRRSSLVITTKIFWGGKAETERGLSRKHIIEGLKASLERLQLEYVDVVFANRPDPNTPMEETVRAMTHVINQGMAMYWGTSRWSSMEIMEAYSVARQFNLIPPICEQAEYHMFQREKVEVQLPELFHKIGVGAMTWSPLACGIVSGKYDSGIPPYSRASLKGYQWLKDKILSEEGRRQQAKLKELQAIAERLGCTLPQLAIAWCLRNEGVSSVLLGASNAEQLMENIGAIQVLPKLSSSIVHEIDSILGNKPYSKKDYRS

Consider `O=C(C1CC1)N1CCc2cc(S(=O)(=O)N(CCO)Cc3ccccc3)ccc21`, for which, in assay [1], the cell count came out at 612. Further, the inhibition was 7.7% (inactive) in assay [1], -91% (inactive) in assay [3], -3.85% (inactive) in assay [7] and -12.4% (inactive) in assay [8]. In addition, in assay [2], the inhibition of aggregation is -16% (inactive). Also, the nuclei count in assay [2] was determined as 108%; in assay [3], 122%. Moreover, the results for the fluorescence slope in assay [4] and in assay [6] were -0.498 (inactive) and 0.00651 (inactive), respectively. In addition, the NADPH fluorescence slope in assay [5] was 0.000108 (inactive).

In the case of `Cc1noc(C)c1S(=O)(=O)Nc1c(C)n(C)n(-c2ccccc2)c1=O`, in assay [1], the cell count worked out at 410. Besides, the inhibition in assay [1] was 2.5% (inactive); in assay [3], -5.4% (inactive); in assay [7], 13.8% (inactive); in assay [8], 22.3% (inactive). Further, in assay [2], the inhibition of aggregation was 33.5% (inactive). Moreover, the nuclei count is 84.8% in assay [2] and 96% in assay [3]. The fluorescence slope in assay [4] was -0.472 (inactive); in assay [6] it was 0.00591 (inactive). Moreover, in assay [5], the NADPH fluorescence slope is 1.2e-05 (inactive).

Consider `CCOc1ccc(OCc2ccc(C(=O)Nc3cccc(C)n3)o2)cc1`, for which, in assay [1], the cell count was determined as 731. The inhibition was -4.2% (inactive) in assay [1], -43.1% (inactive) in assay [3], -27% (inactive) in assay [7] and -74% (inactive) in assay [8]. The inhibition of aggregation in assay [2] is -3.4% (inactive). The results for the nuclei count in assay [2] and in assay [3] were 114% and 117%, respectively. The fluorescence slope in assay [4] is -0.557 (inactive); in assay [6], 0.00558 (inactive). Further, the NADPH fluorescence slope in assay [5] is -6.3e-05 (inactive).

Consider `Cc1ccnc(NC(=O)Nc2ccc(F)cc2)c1`, for which, in assay [1], the cell count came out at 478. In addition, the inhibition in assay [1] is 8.1% (inactive); in assay [3] it was -266% (inactive); in assay [7] it was -59.1% (inactive); in assay [8], -110% (inactive). The inhibition of aggregation in assay [2] is 9.2% (inactive). Further, the nuclei count in assay [2] came out at 98.7%; in assay [3], 126%. The fluorescence slope was -0.567 (inactive) in assay [4] and 0.0057 (inactive) in assay [6]. The NADPH fluorescence slope in assay [5] is -9.3e-06 (inactive).

Consider `CC(C)=CC/C=C1\CCC(C(=O)O)C(C(=O)O)C1` (centres undefined), for which the cell count in assay [1] came to 661. Moreover, the inhibition in assay [1] was -6.8% (inactive); in assay [3], -30.8% (inactive); in assay [7], 15.6% (inactive); in assay [8] it was 13.1% (inactive). Further, in assay [2], the inhibition of aggregation is -3.8% (inactive). The nuclei count is 116% in assay [2] and 100% in assay [3]. Besides, the figures for the fluorescence slope in assay [4] and in assay [6] were -0.52 (inactive) and 0.00515 (inactive), respectively. The NADPH fluorescence slope in assay [5] was -1.4e-05 (inactive).

Take `CCOC(=O)N1CCN(C(=O)CN(C)S(=O)(=O)c2ccc(OC)c(OC)c2)CC1`: in assay [1], the cell count stood at 464. Further, the inhibition was 5.8% (inactive) in assay [1], 17.8% (inactive) in assay [3], 16.2% (inactive) in assay [7] and 20.5% (inactive) in assay [8]. For the same molecule, the inhibition of aggregation in assay [2] is -12.7% (inactive). Also, the nuclei count was 118% in assay [2] and 102% in assay [3]. Also, the fluorescence slope in assay [4] was -0.614 (inactive); in assay [6], 0.00404 (inactive). Also, the NADPH fluorescence slope in assay [5] is -3.8e-05 (inactive).

As for `CC(=O)CC(=O)Nc1ccccc1NC(C)=O`, the cell count in assay [1] is 470. In addition, the inhibition is 6.5% (inactive) in assay [1], -17.4% (inactive) in assay [3], 14.2% (inactive) in assay [7] and 15% (inactive) in assay [8]. Moreover, the inhibition of aggregation in assay [2] is -2.9% (inactive). Besides, the nuclei count turned out to be 108% in assay [2] and 110% in assay [3]. The fluorescence slope in assay [4] was -0.579 (inactive); in assay [6] it was 0.00558 (inactive). The NADPH fluorescence slope in assay [5] was -2.4e-05 (inactive).

In the case of `Cc1ccc(S(=O)(=O)N(C)c2ccc(OCC(=O)OCc3c(C)noc3C)cc2)cc1`, in assay [1], the cell count was determined as 455. Moreover, the inhibition in assay [1] is -15.1% (inactive); in assay [3], -15.8% (inactive); in assay [7], 5.73% (inactive); in assay [8], 14.5% (inactive). In assay [2], the inhibition of aggregation was 8.4% (inactive). Also, the nuclei count in assay [2] was determined as 146%; in assay [3], 108%. Besides, the fluorescence slope in assay [4] was -0.583 (inactive); in assay [6], 0.00507 (inactive). Further, the NADPH fluorescence slope in assay [5] is -3.3e-05 (inactive).

With `O=C(O)CCc1ccc(-c2cccs2)n1NC(=O)c1ccco1`, the cell count in assay [1] came to 719. Also, the inhibition is 3.6% (inactive) in assay [1], -93.6% (inactive) in assay [3], 20.8% (inactive) in assay [7] and 17.9% (inactive) in assay [8]. Moreover, the inhibition of aggregation in assay [2] was -10.1% (inactive). Also, the nuclei count turned out to be 107% in assay [2] and 132% in assay [3]. Also, the fluorescence slope is -0.463 (inactive) in assay [4] and 0.00473 (inactive) in assay [6]. For the same molecule, the NADPH fluorescence slope in assay [5] was 1.5e-05 (inactive).

Consider `CC(NC(=O)CSc1n[nH]c(=O)n1C1CC1)C12CC3CC(CC(C3)C1)C2` (centres undefined), for which the cell count in assay [1] was 563. Besides, the inhibition was -23% (inactive) in assay [1], -5.1% (inactive) in assay [3], 7.91% (inactive) in assay [7] and 23.3% (inactive) in assay [8]. For the same molecule, the inhibition of aggregation in assay [2] is -6.1% (inactive). Besides, the nuclei count in assay [2] was 101%; in assay [3], 110%. Moreover, the figures for the fluorescence slope in assay [4] and in assay [6] were -0.378 (inactive) and 0.00652 (inactive), respectively. Moreover, in assay [5], the NADPH fluorescence slope was 8.6e-05 (inactive).

Consider `Cc1cc(C)c2c(=O)[nH]c(=O)n(Cc3ccccc3)c2n1`, for which the cell count in assay [1] stood at 303. Moreover, the inhibition in assay [1] was 20% (inactive); in assay [3], 0.6% (inactive); in assay [7], 16.5% (inactive); in assay [8], 27.4% (inactive). In assay [2], the inhibition of aggregation is -9.7% (inactive). For the same molecule, the results for the nuclei count in assay [2] and in assay [3] were 114% and 103%, respectively. Moreover, the fluorescence slope is -0.53 (inactive) in assay [4] and 0.00637 (inactive) in assay [6]. Besides, in assay [5], the NADPH fluorescence slope is 2.6e-05 (inactive).

For the molecule `COc1ccc(OC)c(NC(=O)c2cn(C)c(=O)c3cc(OC)c(OC)cc23)c1`, the cell count in assay [1] is 782. Also, the inhibition in assay [1] is -20.3% (inactive); in assay [3] it was 10.9% (inactive); in assay [7] it was -16.7% (inactive); in assay [8], -26.6% (inactive). The inhibition of aggregation in assay [2] was 1.3% (inactive). Further, the values for the nuclei count in assay [2] and in assay [3] were 97.7% and 119%, respectively. In addition, the fluorescence slope was -0.307 (inactive) in assay [4] and 0.00686 (inactive) in assay [6]. In addition, in assay [5], the NADPH fluorescence slope was -1.5e-05 (inactive).

For the molecule `O=C(CN1C(=O)NC2(CCCCCC2)C1=O)N1CCC(Cc2ccccc2)CC1`, in assay [1], the cell count stood at 444. The inhibition in assay [1] is 2.9% (inactive); in assay [3], -38.1% (inactive); in assay [7] it was 0.617% (inactive); in assay [8], 15.9% (inactive). In assay [2], the inhibition of aggregation was -3.9% (inactive). In addition, the values for the nuclei count in assay [2] and in assay [3] were 99.8% and 104%, respectively. The fluorescence slope was -0.366 (inactive) in assay [4] and 0.00581 (inactive) in assay [6]. Further, the NADPH fluorescence slope in assay [5] was 2.2e-05 (inactive).

For the molecule `O=C(NC1CCCCC1)C(c1ccco1)N(Cc1cccnc1)C(=O)C1COc2ccccc2O1` (centres undefined), the cell count in assay [1] turned out to be 509. Also, the inhibition was -13.1% (inactive) in assay [1], -4.6% (inactive) in assay [3], 22.1% (inactive) in assay [7] and 35.6% (inactive) in assay [8]. In addition, the inhibition of aggregation in assay [2] is -14.5% (inactive). The nuclei count in assay [2] was found to be 111%; in assay [3], 198%. Further, the figures for the fluorescence slope in assay [4] and in assay [6] were -0.607 (inactive) and 0.00322 (inactive), respectively. For the same molecule, in assay [5], the NADPH fluorescence slope is -1e-05 (inactive).

Usually inhibition stands for the relative decrease from the control value, in per cent.
